Measured values reported in ChEMBL document CHEMBL3992532, “Structure-Based Design of Macrocyclic Factor XIa Inhibitors: Discovery of the Macrocyclic Amide Linker” (J Med Chem, 2017).
pKi: −log10 of the molar value.

How the values were obtained:
Plasma = assay: Anticoagulant activity in human plasma assessed as concentration required to produce 50% increase in activated partial thromboplastin time; format: functional
Method in brief: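 Citrated (one-tenth volume 0.11 M) plasma from healthy volunteers, spun 2,000 g 10 min, kept on ice; 10 mM DMSO stock diluted in plasma, up to 7 concentrations; aPTT on automated coagulometer, duplicates as mean ratio to baseline; EC1.5x (50% prolongation) by linear interpolation, as total plasma concentration.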

[1] = Half life in human liver microsomes; format: ADME, microsome
Coagulation factor VII = biological target: T1, Coagulation factor VII (Homo sapiens, UniProt P08709); assay: Inhibition of human coagulation factor 7a using H-(D)-Ile-Pro-Arg-pNA as substrate after 10 to 120 mins at 25 degC by spectrophotometric method
T1 sequence (P08709 whole entry): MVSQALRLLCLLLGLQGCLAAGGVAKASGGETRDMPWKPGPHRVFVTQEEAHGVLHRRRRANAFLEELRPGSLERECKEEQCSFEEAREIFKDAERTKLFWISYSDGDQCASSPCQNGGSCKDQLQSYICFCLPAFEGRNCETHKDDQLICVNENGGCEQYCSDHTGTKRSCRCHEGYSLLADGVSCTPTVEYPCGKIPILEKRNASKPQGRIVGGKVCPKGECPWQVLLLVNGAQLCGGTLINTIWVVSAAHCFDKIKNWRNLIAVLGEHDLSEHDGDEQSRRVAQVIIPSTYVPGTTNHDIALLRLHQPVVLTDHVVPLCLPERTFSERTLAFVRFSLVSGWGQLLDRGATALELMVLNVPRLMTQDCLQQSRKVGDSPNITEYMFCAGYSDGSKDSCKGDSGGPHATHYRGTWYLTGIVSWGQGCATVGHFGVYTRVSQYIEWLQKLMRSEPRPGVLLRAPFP

Coagulation factor IX = Coagulation factor IX (Homo sapiens, UniProt P00740); assay: Inhibition of human coagulation factor 9a using methylsulfonyl-D-cyclohexylglycyl-Gly-Arg-AMC as substrate after 10 to 120 mins at 37 degC by spectrophotometric method
Method in brief: (§1)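 Purified human proteases, 37 °C; reaction started by adding enzyme to substrate (up to 4× Km) ± inhibitor; compound from DMSO, 1% DMSO final except where noted. […] Buffers: FXIa, chymotrypsin, tPA, plasmin, urokinase in 50 mM HEPES pH 7.4, 145 mM NaCl, 5 mM KCl, 0.1% PEG 8000; FXa, thrombin, trypsin, plasma kallikrein, aPC in 100 mM Na phosphate pH 7.4, 200 mM NaCl, 0.5% PEG 8000; FIXa in 50 mM Tris pH 7.4, 100 mM NaCl, 5 mM CaCl2, 0.5% PEG 8000, 2% DMSO.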

Coagulation factor X = Coagulation factor X (Homo sapiens, UniProt P00742); assay: Inhibition of human coagulation factor 10a using N-benzoyl-Ile-Glu-(OH,OMe)-Gly-Arg-pNA as substrate after 10 to 120 mins at 37 degC by spectrophotometric method; method in brief: as §1
Coagulation factor XII = biological target: T2, Coagulation factor XII (Homo sapiens, UniProt P00748); assay: Inhibition of human coagulation factor 12a using H-(D)-CHT-Gly-Arg-pNA as substrate after 10 to 120 mins at 25 degC by spectrophotometric method
T2 sequence (P00748 whole entry): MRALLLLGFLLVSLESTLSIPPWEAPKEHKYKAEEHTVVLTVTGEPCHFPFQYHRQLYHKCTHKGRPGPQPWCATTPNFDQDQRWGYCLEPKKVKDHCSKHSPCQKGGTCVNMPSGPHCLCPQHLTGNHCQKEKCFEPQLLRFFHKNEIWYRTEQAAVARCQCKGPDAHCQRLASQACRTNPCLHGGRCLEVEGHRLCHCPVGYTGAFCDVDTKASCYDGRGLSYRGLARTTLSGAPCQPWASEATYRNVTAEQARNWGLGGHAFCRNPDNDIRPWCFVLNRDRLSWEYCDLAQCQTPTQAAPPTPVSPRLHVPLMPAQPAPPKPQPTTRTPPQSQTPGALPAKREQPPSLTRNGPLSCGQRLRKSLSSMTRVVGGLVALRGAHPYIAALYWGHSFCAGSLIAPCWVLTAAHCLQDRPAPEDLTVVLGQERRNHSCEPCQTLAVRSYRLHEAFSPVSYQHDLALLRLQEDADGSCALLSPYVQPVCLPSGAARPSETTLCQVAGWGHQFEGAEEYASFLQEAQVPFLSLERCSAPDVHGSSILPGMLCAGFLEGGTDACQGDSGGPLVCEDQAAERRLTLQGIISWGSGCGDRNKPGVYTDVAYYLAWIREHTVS

Prothrombin = Prothrombin (Homo sapiens, UniProt P00734); assay: Inhibition of human thrombin using pyroGlu-Pro-Arg-pNA as substrate after 10 to 120 mins at 37 degC by spectrophotometric method; method in brief: as §1
[2] = Inhibition of human trypsin using N-benzoyl-Ile-Glu-(OH,OMe)-Gly-Arg-pNA as substrate after 10 to 120 mins at 37 degC by spectrophotometric method; method in brief: as §1
Plasma kallikrein = Plasma kallikrein (Homo sapiens, UniProt P03952); assay: Inhibition of human plasma kallikrein using H-(D)-Pro-Phe-Arg-pNA as substrate after 10 to 120 mins at 37 degC by spectrophotometric method; method in brief: as §1
[3] = biological target: Vitamin K-dependent protein C (Homo sapiens, UniProt P04070); assay: Inhibition of human activated protein C using pyroGlu-Pro-Arg-pNA as substrate after 10 to 120 mins at 37 degC by spectrophotometric method; method in brief: as §1
Plasminogen = Plasminogen (Homo sapiens, UniProt P00747); assay: Inhibition of human plasmin using H-(D)-Val-Leu-LyspNA as substrate after 10 to 120 mins at 37 degC by spectrophotometric method; method in brief: as §1
[4] = biological target: Tissue-type plasminogen activator (Homo sapiens, UniProt P00750); assay: Inhibition of human tissue plasminogen activator using methylsulfonyl-D-cyclohexylalanyl-GlyArg-pNA as substrate after 10 to 120 mins at 37 degC by spectrophotometric method; method in brief: as §1
[5] = biological target: Urokinase-type plasminogen activator (Homo sapiens, UniProt P00749); assay: Inhibition of human urokinase using pyro-Glu-Gly-Arg-pNA as substrate after 10 to 120 mins at 37 degC by spectrophotometric method; method in brief: as §1
[6] = Inhibition of human chymotrypsin using MeO-SucArg-Pro-Tyr-pNA as substrate after 10 to 120 mins at 37 degC by spectrophotometric method; method in brief: as §1
[7] = Half life in Beagle dog at 0.19 mg/kg, iv administered as 10 mins infusion or 0.32 mg/kg, po via gavage administered as cassette dose by LC-MS/MS method; format: ADME, organism-based, Canis lupus familiaris; details: in vivo
Method in brief: (§2)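 Dog PK vehicles as footnoted: iv in 70% PEG 400/20% water/10% ethanol; po either 70% PEG 400/20% TPGS/10% ethanol or the same PEG 400/water/ethanol vehicle used for iv.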

[8] = Volume of distribution at steady state in Beagle dog at 0.19 mg/kg, iv administered as 10 mins infusion or 0.32 mg/kg, po via gavage administered as cassette dose by LC-MS/MS method; format: ADME, organism-based, Canis lupus familiaris; details: in vivo, read-out: Vdss; method in brief: as §2
Canis familiaris [9] = assay: Oral bioavailability in Beagle dog at 0.32 mg/kg administered via gavage as cassette dose by LC-MS/MS method; format: ADME, organism-based, Canis lupus familiaris; details: in vivo; method in brief: as §2
Canis familiaris [10] = assay: AUC in Beagle dog at 0.32 mg/kg, po administered via gavage as cassette dose by LC-MS/MS method; format: ADME, organism-based, Canis lupus familiaris; details: in vivo; method in brief: as §2
[11] = Half life in dog liver microsomes; format: ADME, Canis lupus familiaris, microsome
[12] = Protein binding in dog plasma; format: ADME, cell-free, Canis lupus familiaris; details: read-out: PPB (converted)
[13] = Permeability from apical to basolateral side in human Caco2 cells; format: ADME, cell-based; details: Caco-2, read-out: permeability
Coagulation factor XI = Coagulation factor XI (Homo sapiens, UniProt P03951); assay: Inhibition of human coagulation factor 11a using pyroGlu-Pro-Arg-pNA as substrate after 10 to 120 mins at 37 degC by spectrophotometric method; method in brief: as §1
Canis familiaris [14] = assay: Half life in Beagle dog at 0.2 mg/kg, iv administered as 10 mins infusion or 0.35 mg/kg, po via gavage administered as cassette dose by LC-MS/MS method; format: ADME, organism-based, Canis lupus familiaris; details: in vivo; method in brief: as §2
Canis familiaris [15] = assay: Volume of distribution at steady state in Beagle dog at 0.2 mg/kg, iv administered as 10 mins infusion or 0.35 mg/kg, po via gavage administered as cassette dose by LC-MS/MS method; format: ADME, organism-based, Canis lupus familiaris; details: in vivo; method in brief: as §2
[16] = Oral bioavailability in Beagle dog at 0.35 mg/kg administered via gavage as cassette dose by LC-MS/MS method; format: ADME, organism-based, Canis lupus familiaris; details: in vivo; method in brief: as §2

Sequence of Vitamin K-dependent protein C (P04070 43-197 limits assumed): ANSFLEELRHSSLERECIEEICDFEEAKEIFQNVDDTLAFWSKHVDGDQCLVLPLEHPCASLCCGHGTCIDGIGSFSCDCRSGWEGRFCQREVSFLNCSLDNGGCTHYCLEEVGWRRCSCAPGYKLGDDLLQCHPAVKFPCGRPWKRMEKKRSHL
Sequence of Vitamin K-dependent protein C (P04070 212-461 limits assumed): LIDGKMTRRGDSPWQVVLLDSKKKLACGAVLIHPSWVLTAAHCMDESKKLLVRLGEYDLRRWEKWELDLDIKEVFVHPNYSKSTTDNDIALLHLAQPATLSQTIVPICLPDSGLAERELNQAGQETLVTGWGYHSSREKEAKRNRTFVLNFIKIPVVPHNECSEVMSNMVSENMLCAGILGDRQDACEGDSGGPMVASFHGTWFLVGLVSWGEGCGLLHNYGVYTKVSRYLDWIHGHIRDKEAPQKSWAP
Sequence of Plasma kallikrein (P03952 20-390 limits assumed): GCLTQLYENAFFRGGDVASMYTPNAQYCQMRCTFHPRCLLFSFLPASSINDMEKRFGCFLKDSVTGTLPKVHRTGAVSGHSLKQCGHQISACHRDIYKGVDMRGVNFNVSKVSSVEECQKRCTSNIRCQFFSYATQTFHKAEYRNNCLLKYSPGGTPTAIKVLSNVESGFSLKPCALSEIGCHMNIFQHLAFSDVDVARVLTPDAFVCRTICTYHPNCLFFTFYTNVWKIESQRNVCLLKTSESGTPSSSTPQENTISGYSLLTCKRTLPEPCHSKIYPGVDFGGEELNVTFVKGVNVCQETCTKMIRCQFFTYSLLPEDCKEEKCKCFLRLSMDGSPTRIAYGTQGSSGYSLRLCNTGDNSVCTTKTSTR
Sequence of Plasma kallikrein (P03952 391-638 limits assumed): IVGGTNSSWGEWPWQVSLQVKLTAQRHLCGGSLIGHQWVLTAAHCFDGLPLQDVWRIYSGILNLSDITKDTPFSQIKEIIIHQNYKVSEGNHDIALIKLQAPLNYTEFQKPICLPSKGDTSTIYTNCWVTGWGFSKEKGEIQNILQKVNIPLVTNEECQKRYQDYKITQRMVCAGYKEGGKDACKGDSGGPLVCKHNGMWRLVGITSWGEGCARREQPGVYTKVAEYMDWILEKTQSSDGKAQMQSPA
Sequence of Tissue-type plasminogen activator (P00750 whole entry): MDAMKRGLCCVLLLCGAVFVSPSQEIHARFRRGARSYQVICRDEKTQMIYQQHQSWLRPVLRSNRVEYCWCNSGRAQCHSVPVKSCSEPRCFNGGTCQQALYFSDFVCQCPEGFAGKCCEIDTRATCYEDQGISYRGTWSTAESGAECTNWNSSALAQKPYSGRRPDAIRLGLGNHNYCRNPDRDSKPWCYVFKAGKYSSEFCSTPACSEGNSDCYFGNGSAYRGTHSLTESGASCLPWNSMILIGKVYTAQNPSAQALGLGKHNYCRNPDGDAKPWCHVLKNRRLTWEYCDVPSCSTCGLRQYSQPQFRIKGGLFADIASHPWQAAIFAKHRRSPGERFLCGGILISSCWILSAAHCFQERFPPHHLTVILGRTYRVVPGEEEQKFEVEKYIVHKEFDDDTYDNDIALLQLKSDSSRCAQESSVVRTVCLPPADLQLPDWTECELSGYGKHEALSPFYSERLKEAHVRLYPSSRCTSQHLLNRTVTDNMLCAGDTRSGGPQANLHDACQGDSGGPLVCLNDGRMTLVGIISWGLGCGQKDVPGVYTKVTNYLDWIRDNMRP
Sequence of Coagulation factor XI (P03951 19-387 limits assumed): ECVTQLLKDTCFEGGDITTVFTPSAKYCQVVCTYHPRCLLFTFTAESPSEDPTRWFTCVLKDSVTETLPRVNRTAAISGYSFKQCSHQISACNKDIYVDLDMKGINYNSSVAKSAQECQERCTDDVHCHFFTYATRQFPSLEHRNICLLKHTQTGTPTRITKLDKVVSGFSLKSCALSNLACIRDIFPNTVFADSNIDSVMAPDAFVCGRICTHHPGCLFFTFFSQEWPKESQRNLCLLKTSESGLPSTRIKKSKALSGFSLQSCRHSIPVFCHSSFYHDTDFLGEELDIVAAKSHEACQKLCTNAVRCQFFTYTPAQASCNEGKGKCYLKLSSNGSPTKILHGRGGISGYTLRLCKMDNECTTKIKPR
Sequence of Coagulation factor XI (P03951 388-625 limits assumed): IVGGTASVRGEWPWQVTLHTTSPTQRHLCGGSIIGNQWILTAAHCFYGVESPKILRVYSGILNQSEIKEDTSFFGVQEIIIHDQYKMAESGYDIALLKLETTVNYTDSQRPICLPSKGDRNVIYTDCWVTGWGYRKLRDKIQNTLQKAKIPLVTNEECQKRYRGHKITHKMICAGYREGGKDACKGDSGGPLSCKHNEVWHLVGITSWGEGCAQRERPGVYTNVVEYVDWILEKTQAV
Sequence of Coagulation factor X (P00742 41-179 limits assumed): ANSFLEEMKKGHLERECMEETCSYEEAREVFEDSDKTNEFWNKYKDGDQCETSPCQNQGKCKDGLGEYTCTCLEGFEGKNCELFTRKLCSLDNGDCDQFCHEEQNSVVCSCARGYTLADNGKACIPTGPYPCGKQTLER
Sequence of Coagulation factor X (P00742 235-488 limits assumed): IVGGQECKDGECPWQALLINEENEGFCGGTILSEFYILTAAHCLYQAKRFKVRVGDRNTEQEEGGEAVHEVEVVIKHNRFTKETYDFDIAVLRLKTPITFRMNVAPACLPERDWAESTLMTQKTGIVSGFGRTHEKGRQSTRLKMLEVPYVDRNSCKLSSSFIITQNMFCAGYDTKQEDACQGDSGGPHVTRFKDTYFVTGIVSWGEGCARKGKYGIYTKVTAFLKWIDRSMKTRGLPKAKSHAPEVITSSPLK
Sequence of Plasminogen (P00747 97-580 limits assumed): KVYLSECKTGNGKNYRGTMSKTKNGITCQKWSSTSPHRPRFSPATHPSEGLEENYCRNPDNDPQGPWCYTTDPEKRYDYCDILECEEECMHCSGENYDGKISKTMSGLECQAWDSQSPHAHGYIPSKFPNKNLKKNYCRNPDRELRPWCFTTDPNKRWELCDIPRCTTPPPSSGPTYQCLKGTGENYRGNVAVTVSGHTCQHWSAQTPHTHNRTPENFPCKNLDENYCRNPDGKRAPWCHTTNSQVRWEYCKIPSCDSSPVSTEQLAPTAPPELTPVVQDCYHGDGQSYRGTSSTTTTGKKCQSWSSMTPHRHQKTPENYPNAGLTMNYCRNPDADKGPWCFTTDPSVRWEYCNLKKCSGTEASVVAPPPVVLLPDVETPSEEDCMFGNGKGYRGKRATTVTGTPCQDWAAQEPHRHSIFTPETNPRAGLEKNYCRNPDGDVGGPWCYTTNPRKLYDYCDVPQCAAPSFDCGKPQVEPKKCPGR
Sequence of Plasminogen (P00747 581-810 limits assumed): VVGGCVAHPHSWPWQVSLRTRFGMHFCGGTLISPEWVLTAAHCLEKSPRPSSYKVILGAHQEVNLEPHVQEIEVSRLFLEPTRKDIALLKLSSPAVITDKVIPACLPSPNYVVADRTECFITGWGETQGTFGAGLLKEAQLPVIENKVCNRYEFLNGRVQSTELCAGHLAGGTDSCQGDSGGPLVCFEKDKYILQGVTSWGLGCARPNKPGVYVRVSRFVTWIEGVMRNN
Sequence of Coagulation factor IX (P00740 47-191 limits assumed): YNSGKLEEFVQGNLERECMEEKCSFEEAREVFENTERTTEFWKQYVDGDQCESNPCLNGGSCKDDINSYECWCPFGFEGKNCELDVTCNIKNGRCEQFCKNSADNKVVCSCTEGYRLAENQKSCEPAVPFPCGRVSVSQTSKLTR
Sequence of Coagulation factor IX (P00740 227-461 limits assumed): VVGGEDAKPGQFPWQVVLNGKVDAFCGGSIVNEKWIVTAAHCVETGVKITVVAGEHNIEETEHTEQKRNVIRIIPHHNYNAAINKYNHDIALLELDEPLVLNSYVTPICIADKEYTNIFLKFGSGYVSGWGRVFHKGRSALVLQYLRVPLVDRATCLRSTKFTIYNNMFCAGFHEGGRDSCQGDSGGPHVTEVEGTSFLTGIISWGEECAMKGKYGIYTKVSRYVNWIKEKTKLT

COC(=O)Nc1ccc2c(c1)NC(=O)CC/C=C/C[C@H](NC(=O)/C=C/c1cc(Cl)ccc1-n1cnnn1)c1nc-2c[nH]1
EC1.5 (Plasma): 0.27 µM
half-life [1]: 0.683 h
pKi (Coagulation factor VII): 5.78
pKi (Coagulation factor IX): < 4.57
pKi (Coagulation factor X): < 4.88
pKi (Coagulation factor XII): < 5.52
pKi (Prothrombin): < 4.94
pKi [2]: 5.82
pKi (Plasma kallikrein): 7.80
pKi [3]: < 4.67
pKi (Plasminogen): < 4.85
pKi [4]: < 5.21
pKi [5]: 5.30
pKi [6]: 5.82
half-life [7]: 1.2 h
Vd [8]: 1.8 L/kg
F (Canis familiaris [9]): 1%
AUC (Canis familiaris [10]): 2.5 nM·h
half-life [11]: > 2 h
fraction unbound [12]: 0.085
Papp A→B [13]: < 1.5 ×10⁻⁶ cm/s

COC(=O)Nc1ccc2c(c1)NC(=O)CCCCC[C@H](NC(=O)/C=C/c1cc(Cl)ccc1-n1cnnn1)c1nc-2c[nH]1
pKi (Coagulation factor XI): 8.49
EC1.5 (Plasma): 1.2 µM
half-life [1]: 0.567 h
t1/2 (Canis familiaris [14]): 1.1 h
Vdss (Canis familiaris [15]): 3.9 L/kg
bioavailability [16]: 0%
half-life [11]: > 2 h
fraction unbound [12]: 0.066
Papp A→B [13]: < 1.5 ×10⁻⁶ cm/s
